# ChEMBL document CHEMBL1147863, “Synthesis, antimicrobial activities and cytogenetic studies of newer diazepino quinoline derivatives via Vilsmeier-Haack reaction” (2007)
# Activity calls are given as the source filed them. The rule behind the calls is not given here.
# Legend:
# Fusarium oxysporum [1] = assay: Antifungal activity against Fusarium oxysporum at 0.5% (w/v) concentration by disc diffusion method; assay type: functional
# Method in brief: (§1)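 Potato dextrose agar plates were seeded with a spore suspension (10⁶ spores/mL). Compounds in acetone at a final 0.5%, 1% or 2% w/v were loaded onto 5 mm filter-paper discs. Plates were incubated at 28 ± 2 °C for four days. Zone diameter was measured after subtracting the acetone-only plate zone, with carbendazim as standard.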
# Aeromonas hydrophila [2] = assay: Antibacterial activity against Aeromonas hydrophila at 0.5% (w/v) concentration after 24 hrs by disc diffusion method; assay type: functional
# Method in brief: (§2)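 Disc diffusion on nutrient agar (pH 7.5 ± 0.2) swabbed with bacterial culture; compounds dissolved in chloroform at 0.125%, 0.25% or 0.5% w/v, soaked onto 5 mm filter paper discs placed on seeded plates. Incubated 35 ± 2 °C, 24 h; inhibition zone diameter (mm) measured, minus zone from solvent-only plate.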
# Talaromyces funiculosus [3] = assay: Antifungal activity against Penicillium funiculosum at 0.5% (w/v) concentration by disc diffusion method; assay type: functional; method in brief: as §1
# Fusarium oxysporum [4] = assay: Antifungal activity against Fusarium oxysporum at 1% (w/v) concentration by disc diffusion method; assay type: functional; method in brief: as §1
# Salmonella typhi [5] = assay: Antibacterial activity against Salmonella typhi at 0.5% (w/v) concentration after 24 hrs by disc diffusion method; assay type: functional, Salmonella enterica subsp. enterica serovar Typhi
# Method in brief: (§3)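 Disc diffusion on nutrient agar (pH 7.5 ± 0.2) swabbed with bacteria. Compounds were dissolved in chloroform at a final 0.125%, 0.25% or 0.5% w/v and loaded onto 5 mm filter-paper discs. Plates were incubated at 35 ± 2 °C for 24 h. The inhibition-zone diameter (mm) was reported after subtracting the zone of the solvent-only plate.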
# Aeromonas hydrophila [6] = assay: Antibacterial activity against Aeromonas hydrophila at 0.25% (w/v) concentration after 24 hrs by disc diffusion method; assay type: functional; method in brief: as §2
# Talaromyces funiculosus [7] = assay: Antifungal activity against Penicillium funiculosum at 2% (w/v) concentration by disc diffusion method; assay type: functional; method in brief: as §1
# Aspergillus flavus [8] = assay: Antifungal activity against Aspergillus flavus at 1% (w/v) concentration by disc diffusion method; assay type: functional; method in brief: as §1
# Fusarium oxysporum [9] = assay: Antifungal activity against Fusarium oxysporum at 2% (w/v) concentration by disc diffusion method; assay type: functional; method in brief: as §1
# Escherichia coli [10] = assay: Antibacterial activity against Escherichia coli at 0.5% (w/v) concentration by after 24 hrs by disc diffusion method; assay type: functional; method in brief: as §2
# Aspergillus flavus [11] = assay: Antifungal activity against Aspergillus flavus at 0.5% (w/v) concentration by disc diffusion method; assay type: functional; method in brief: as §1
# Aspergillus flavus [12] = assay: Antifungal activity against Aspergillus flavus at 2% (w/v) concentration by disc diffusion method; assay type: functional; method in brief: as §1
# [13] = Induction of chromosomal aberration in human peripheral blood leukocytes assessed as number of chromatid gaps at 20 ug/mL after 24 hrs; assay type: functional, Leukocyte
# Method in brief: (§4)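 Leukocytes from venous blood of three healthy non-smoking male donors, cultured at 37 °C for 72 h in McCoy's 5a with AB serum and PHA. Compound in 1% acetone was added at 0, 24 or 48 h after culture initiation (72, 48 or 24 h exposure), with water and acetone controls and triplicate cultures. Colchicine was added before harvest, then KCl hypotonic, fixation and Giemsa staining. Gaps and breaks were counted in 350 metaphases per treatment.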
# [14] = Induction of chromosomal aberration in human peripheral blood leukocytes assessed as number of chromatid breaks at 20 ug/mL after 24 hrs; assay type: functional, Leukocyte; method in brief: as §4
# Alternaria macrospora [15] = assay: Antifungal activity against Alternaria macrospora at 0.5% (w/v) concentration by disc diffusion method; assay type: functional; method in brief: as §1
# Aeromonas hydrophila [16] = assay: Antibacterial activity against Aeromonas hydrophila at 0.125% (w/v) concentration after 24 hrs by disc diffusion method; assay type: functional; method in brief: as §2
# Salmonella typhi [17] = assay: Antibacterial activity against Salmonella typhi at 0.25% (w/v) concentration after 24 hrs by disc diffusion method; assay type: functional, Salmonella enterica subsp. enterica serovar Typhi; method in brief: as §3
# Escherichia coli [18] = assay: Antibacterial activity against Escherichia coli at 0.25% (w/v) concentration after 24 hrs by disc diffusion method; assay type: functional; method in brief: as §2
# Alternaria macrospora [19] = assay: Antifungal activity against Alternaria macrospora at 1% (w/v) concentration by disc diffusion method; assay type: functional; method in brief: as §1
# Escherichia coli [20] = assay: Antibacterial activity against Escherichia coli at 0.125% (w/v) concentration after 24 hrs by disc diffusion method; assay type: functional; method in brief: as §2
# Talaromyces funiculosus [21] = assay: Antifungal activity against Penicillium funiculosum at 1% (w/v) concentration by disc diffusion method; assay type: functional; method in brief: as §1
# Salmonella typhi [22] = assay: Antibacterial activity against Salmonella typhi at 0.125% (w/v) concentration after 24 hrs by disc diffusion method; assay type: functional, Salmonella enterica subsp. enterica serovar Typhi; method in brief: as §3
# Alternaria macrospora [23] = assay: Antifungal activity against Alternaria macrospora at 2% (w/v) concentration by disc diffusion method; assay type: functional; method in brief: as §1
# [24] = Induction of chromosomal aberration in human peripheral blood leukocytes assessed as number of chromatid gaps at 20 ug/mL after 48 hrs; assay type: functional, Leukocyte; method in brief: as §4
# [25] = Induction of chromosomal aberration in human peripheral blood leukocytes assessed as number of chromatid breaks at 20 ug/mL after 48 hrs; assay type: functional, Leukocyte; method in brief: as §4
SMILES,inhibition zone (IZ) (Fusarium oxysporum [1]) [mm],inhibition zone (IZ) (Aeromonas hydrophila [2]) [mm],inhibition zone (IZ) (Fusarium oxysporum [4]) [mm],inhibition zone (IZ) (Salmonella typhi [5]) [mm],inhibition zone (IZ) (Aeromonas hydrophila [6]) [mm],inhibition zone (IZ) (Talaromyces funiculosus [7]) [mm],inhibition zone (IZ) (Aspergillus flavus [8]) [mm],inhibition zone (IZ) (Fusarium oxysporum [9]) [mm],inhibition zone (IZ) (Escherichia coli [10]) [mm],inhibition zone (IZ) (Aspergillus flavus [11]) [mm],inhibition zone (IZ) (Aspergillus flavus [12]) [mm],Activity [13] [%],Activity [14] [%],inhibition zone (IZ) (Alternaria macrospora [15]) [mm],inhibition zone (IZ) (Aeromonas hydrophila [16]) [mm],inhibition zone (IZ) (Salmonella typhi [17]) [mm],inhibition zone (IZ) (Escherichia coli [18]) [mm],inhibition zone (IZ) (Alternaria macrospora [19]) [mm],inhibition zone (IZ) (Talaromyces funiculosus [21]) [mm],inhibition zone (IZ) (Salmonella typhi [22]) [mm],other results
Cc1cccc2c(Cl)c3c(nc12)C=CNN=C3,2,11,6,12,7,10,4,10,6,2,8,0.6,0.3,3,4,7,2,6,3,5,Activity (Talaromyces funiculosus [3]): inactive; Activity (Escherichia coli [20]): inactive; inhibition zone (IZ) (Alternaria macrospora [23]): 10 mm
Cc1ccc(C)c2c(Cl)c3c(nc12)C=CNN=C3,4,11,11,14,8,17,9,15,9,4,16,2,0.9,7,4,9,5,11,10,5,inhibition zone (IZ) (Talaromyces funiculosus [3]): 5 mm; Activity [24]: 0.9%; Activity [25]: 0.3%; inhibition zone (IZ) (Escherichia coli [20]): 2 mm; inhibition zone (IZ) (Alternaria macrospora [23]): 17 mm
